Laboratory results taken from ChEMBL document CHEMBL1165958, “Compounds from Acorus tatarinowii: determination of absolute configuration by quantum computations and cAMP regulation activity” (J Nat Prod, 2010).
The source made the active and inactive calls. No cut-off for these calls is given here.

species on record: Mus musculus; assay: Induction of cAMP level in mouse NIE115 cells at 50 uM after 30 mins by Alphascreen cAMP assay; type: functional, cell-based
In short: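 N1E-115 neuroblastoma cells exposed to each test compound at 50 µM. Intracellular cAMP measured by AlphaScreen and read out as counts per second (cps). Values reported as means with standard error of the mean. Significance marked at p < 0.05, 0.01 and 0.001.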

Row | SMILES | Activity
1 | COc1cc(OC)c(C(=O)C(C)=O)cc1OC | Active
2 | COc1cc(OC)c(OC)cc1CC(C)=O | Active
3 | COc1cc(OC)c(C(c2cc(OC)c(OC)cc2OC)[C@@H](C)O)cc1OC | Active
4 | CC1=CC[C@@]2(CC1=O)[C@@H](C(C)C)C(=O)C[C@@H]2C | inactive
5 | C=C1CC[C@@H]2[C@@](O)(C1)[C@H](C(C)C)CC[C@@]2(C)O | inactive
6 | CC1=CC[C@@]2(CC1=O)[C@H](C(C)C)[C@H](O)C[C@@H]2C | inactive
7 | C/C=C\c1cc(OC)c(OC)cc1OC | inactive
8 | C/C=C/c1cc(OC)c(OC)cc1OC | inactive
9 | COc1cc(OC)c(OC)cc1/C=C\C=O | Active
10 | CC(=O)O[C@@H]1C[C@H](C)[C@@]2(CC=C(C)C(=O)C2)[C@@H]1C(C)C | inactive
11 | C/C=C\c1ccc(OC)c(OC)c1 | inactive
12 | COc1cc(OC)c(OC)cc1C=O | Active
13 | COc1ccc(CC(C)=O)cc1OC | inactive
14 | CCC(=O)c1cc(OC)c(OC)cc1OC | Active
15 | C[C@H]1CC[C@H]2C(C)(C)C(=O)[C@@]3(C)C[C@@H](O)[C@@]12C3 | inactive
16 | CC1=CC[C@]2(CC1=O)[C@@H](C)CC(=O)[C@H]2C(C)C | inactive
